What was measured:
[1] = molecular target: T1, A disintegrin and metalloproteinase with thrombospondin motifs 4 (Homo sapiens, UniProt O75173); assay: Inhibition of ADAMTS-4 assessed as substrate cleavage after 16 hrs by fluorescence assay
T1 sequence (O75173 whole entry): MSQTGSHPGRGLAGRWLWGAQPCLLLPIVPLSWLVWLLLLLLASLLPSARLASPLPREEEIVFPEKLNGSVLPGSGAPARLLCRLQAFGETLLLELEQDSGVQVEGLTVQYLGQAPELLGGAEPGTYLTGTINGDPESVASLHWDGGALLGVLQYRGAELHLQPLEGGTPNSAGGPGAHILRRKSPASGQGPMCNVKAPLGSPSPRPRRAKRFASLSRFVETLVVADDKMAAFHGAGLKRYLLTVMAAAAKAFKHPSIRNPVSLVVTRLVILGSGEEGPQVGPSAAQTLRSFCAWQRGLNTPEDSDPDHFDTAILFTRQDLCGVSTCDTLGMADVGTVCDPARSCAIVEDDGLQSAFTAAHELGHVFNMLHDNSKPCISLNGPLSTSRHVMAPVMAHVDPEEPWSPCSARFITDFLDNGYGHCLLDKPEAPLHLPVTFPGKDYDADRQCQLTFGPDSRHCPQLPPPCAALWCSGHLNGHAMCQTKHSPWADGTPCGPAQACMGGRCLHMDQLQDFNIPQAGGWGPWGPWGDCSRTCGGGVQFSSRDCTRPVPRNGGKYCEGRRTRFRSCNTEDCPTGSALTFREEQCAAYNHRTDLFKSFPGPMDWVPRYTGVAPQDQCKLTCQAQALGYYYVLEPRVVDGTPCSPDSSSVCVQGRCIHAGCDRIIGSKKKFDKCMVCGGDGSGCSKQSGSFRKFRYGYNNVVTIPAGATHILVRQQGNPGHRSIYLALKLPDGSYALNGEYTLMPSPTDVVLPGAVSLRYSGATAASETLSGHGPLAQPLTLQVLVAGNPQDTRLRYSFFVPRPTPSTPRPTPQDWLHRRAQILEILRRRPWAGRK
Outline: (§1)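 Enzyme inhibition IC50s derived from at least six measurements, standard errors normally <5% within an assay; a standard compound run to keep assay-to-assay variability within twofold.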

Collagenase 3 = Collagenase 3 (Homo sapiens, UniProt P45452); assay: Inhibition of recombinant human MMP-13 assessed as substrate cleavage after 20 hrs by fluorescence assay; outline: as §1
[2] = molecular target: Matrix metalloproteinase-14 (Homo sapiens, UniProt P50281); assay: Inhibition of recombinant human MMP-14 assessed as substrate cleavage after 20 hrs by fluorescence assay; outline: as §1
Interstitial collagenase = molecular target: T2, Interstitial collagenase (Homo sapiens, UniProt P03956); assay: Inhibition of recombinant human MMP-1 assessed as substrate cleavage after 20 hrs by fluorescence assay; outline: as §1
T2 sequence (P03956 whole entry): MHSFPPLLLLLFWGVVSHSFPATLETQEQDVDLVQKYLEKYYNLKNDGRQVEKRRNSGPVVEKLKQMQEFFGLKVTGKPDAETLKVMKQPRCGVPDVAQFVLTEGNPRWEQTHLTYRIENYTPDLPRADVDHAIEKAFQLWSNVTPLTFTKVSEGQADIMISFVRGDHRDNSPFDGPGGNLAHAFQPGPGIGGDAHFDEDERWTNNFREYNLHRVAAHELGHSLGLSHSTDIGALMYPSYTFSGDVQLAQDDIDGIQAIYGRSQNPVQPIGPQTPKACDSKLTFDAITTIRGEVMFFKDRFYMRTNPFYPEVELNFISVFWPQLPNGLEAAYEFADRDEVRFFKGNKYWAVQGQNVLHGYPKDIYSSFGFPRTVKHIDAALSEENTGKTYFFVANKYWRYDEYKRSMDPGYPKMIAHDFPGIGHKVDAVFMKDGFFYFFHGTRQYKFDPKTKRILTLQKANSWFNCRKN

Cytochrome P450 3A4 = Cytochrome P450 3A4 (Homo sapiens, UniProt P08684); assay: Inhibition of CYP3A4; assay type: ADME
Outline: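 Inhibition of cytochrome P450 isoforms 1A2, 2C9, 2C19, 2D6 and 3A4, reported as pIC50.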

[3] = molecular target: T3, A disintegrin and metalloproteinase with thrombospondin motifs 5 (Homo sapiens, UniProt Q9UNA0); assay: Inhibition of ADAMTS-5 assessed as substrate cleavage after 16 hrs by fluorescence assay; outline: as §1
T3 sequence (Q9UNA0 whole entry): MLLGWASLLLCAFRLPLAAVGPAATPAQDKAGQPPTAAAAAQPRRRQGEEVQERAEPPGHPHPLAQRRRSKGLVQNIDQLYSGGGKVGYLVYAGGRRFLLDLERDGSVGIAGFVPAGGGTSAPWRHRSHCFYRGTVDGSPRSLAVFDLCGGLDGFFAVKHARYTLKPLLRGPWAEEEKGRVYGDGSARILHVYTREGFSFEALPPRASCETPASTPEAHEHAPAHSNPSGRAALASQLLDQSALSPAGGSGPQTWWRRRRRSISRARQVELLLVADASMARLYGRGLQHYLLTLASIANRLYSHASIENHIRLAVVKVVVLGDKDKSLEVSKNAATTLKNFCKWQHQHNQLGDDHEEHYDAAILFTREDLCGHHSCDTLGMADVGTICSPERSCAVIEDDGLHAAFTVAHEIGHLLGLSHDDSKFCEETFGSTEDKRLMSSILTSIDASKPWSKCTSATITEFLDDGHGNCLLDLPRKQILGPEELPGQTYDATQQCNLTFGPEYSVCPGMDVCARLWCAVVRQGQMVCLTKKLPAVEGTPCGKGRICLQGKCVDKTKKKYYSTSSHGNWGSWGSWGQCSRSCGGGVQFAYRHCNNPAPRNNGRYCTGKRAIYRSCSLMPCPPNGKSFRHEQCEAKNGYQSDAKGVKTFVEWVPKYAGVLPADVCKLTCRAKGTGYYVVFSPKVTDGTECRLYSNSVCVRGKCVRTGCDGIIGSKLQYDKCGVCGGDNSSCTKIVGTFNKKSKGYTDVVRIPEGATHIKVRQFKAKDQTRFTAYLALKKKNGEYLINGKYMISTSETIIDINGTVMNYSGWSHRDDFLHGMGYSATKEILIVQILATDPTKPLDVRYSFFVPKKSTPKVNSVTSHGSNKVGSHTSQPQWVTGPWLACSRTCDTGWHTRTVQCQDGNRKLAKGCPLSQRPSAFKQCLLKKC

[4] = molecular target: 72 kDa type IV collagenase (Homo sapiens, UniProt P08253); assay: Inhibition of recombinant human MMP-2 assessed as substrate cleavage after 20 hrs by fluorescence assay; outline: as §1
[5] = molecular target: Matrix metalloproteinase-9 (Homo sapiens, UniProt P14780); assay: Inhibition of recombinant human MMP-9 assessed as substrate cleavage after 20 hrs by fluorescence assay; outline: as §1
[6] = Intrinsic clearance in human liver microsomes; assay type: ADME, Microsome
Outline: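 Human liver microsome metabolism; intrinsic clearance expressed as μL/min/mg, reported as mean of eight separate experiments.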

Matrix metalloproteinase-9, sequence (P14780 whole entry): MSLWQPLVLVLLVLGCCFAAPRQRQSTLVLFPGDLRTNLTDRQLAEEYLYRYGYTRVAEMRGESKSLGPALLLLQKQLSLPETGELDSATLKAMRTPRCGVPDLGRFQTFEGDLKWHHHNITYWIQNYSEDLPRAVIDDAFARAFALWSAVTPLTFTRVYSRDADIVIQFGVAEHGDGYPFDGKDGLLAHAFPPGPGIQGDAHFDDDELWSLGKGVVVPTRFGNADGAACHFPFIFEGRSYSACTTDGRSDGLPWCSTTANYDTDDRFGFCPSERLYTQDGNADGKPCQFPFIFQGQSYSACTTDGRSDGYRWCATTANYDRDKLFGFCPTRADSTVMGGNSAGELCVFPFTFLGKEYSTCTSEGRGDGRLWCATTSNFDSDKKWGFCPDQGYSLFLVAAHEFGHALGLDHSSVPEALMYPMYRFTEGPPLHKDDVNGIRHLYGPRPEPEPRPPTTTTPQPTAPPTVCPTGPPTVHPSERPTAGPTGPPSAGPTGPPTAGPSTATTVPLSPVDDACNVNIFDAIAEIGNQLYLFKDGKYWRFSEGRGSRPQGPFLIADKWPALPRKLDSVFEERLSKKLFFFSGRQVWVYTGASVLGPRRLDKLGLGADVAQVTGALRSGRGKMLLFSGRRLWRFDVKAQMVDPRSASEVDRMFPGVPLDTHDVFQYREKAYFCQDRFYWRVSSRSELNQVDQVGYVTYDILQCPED
Cytochrome P450 3A4, sequence (P08684 whole entry, canonical isoform): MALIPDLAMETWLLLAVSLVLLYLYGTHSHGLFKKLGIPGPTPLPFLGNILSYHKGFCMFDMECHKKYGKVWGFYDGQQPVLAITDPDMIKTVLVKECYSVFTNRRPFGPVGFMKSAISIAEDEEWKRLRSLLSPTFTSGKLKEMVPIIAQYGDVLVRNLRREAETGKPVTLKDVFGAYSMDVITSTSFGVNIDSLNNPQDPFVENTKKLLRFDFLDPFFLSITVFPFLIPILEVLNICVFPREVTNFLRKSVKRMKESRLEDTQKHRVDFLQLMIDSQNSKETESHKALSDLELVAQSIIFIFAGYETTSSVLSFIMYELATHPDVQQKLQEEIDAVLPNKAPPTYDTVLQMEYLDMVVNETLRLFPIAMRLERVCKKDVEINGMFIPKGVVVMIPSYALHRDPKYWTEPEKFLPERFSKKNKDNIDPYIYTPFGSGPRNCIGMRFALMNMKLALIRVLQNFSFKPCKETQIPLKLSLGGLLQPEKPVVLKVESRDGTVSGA
72 kDa type IV collagenase, sequence (P08253 whole entry): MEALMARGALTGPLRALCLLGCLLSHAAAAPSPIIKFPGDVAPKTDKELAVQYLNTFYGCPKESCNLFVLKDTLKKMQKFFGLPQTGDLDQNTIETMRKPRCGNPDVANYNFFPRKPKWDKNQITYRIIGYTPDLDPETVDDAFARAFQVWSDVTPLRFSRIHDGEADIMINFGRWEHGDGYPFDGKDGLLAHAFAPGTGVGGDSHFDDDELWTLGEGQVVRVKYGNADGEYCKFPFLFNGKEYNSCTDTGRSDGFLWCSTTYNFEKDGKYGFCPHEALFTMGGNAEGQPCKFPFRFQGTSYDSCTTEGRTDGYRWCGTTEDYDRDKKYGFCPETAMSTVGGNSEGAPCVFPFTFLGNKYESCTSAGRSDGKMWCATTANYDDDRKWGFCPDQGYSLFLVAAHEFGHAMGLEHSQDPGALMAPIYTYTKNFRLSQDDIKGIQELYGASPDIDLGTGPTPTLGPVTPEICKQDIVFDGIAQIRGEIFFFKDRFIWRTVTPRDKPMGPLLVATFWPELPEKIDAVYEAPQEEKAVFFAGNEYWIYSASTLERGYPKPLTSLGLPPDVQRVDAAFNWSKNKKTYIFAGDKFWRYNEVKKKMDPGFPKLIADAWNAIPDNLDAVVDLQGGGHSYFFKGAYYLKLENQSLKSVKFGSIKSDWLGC

| IC50 [1] | IC50 (Collagenase 3) | IC50 [2] | IC50 (Interstitial collagenase) | IC50 (Cytochrome P450 3A4) | IC50 [3] | IC50 [4] | IC50 [5] | microsomal CLint [6] | Compound |
| --- | --- | --- | --- | --- | --- | --- | --- | --- | --- |
| 530 nM | 570 nM | 2900 nM | > 6700 nM | > 10000 nM |  |  |  |  | CN1CCC(CS(=O)(=O)N2CCN(c3ccc(F)cc3)CC2)(N(O)C=O)CC1 |
| 4.1 nM |  |  |  |  | 13 nM |  |  |  | Cc1ccccc1CCC1CCN(S(=O)(=O)CC2(N(O)C=O)CCN(C(=O)C3CCC3)CC2)CC1 |
| 1.9 nM |  |  |  |  | 11 nM |  |  |  | Cc1cc(F)ccc1CCC1CCN(S(=O)(=O)CC2(N(O)C=O)CCN(C(=O)C3CCC3)CC2)CC1 |
| 24 nM | > 10000 nM | > 10000 nM | > 10000 nM |  | 820 nM | > 10000 nM | > 10000 nM | < 2 µL/min/mg | CC(=O)N1CCC(CS(=O)(=O)N2CCC(CCc3c(C)noc3C)CC2)(N(O)C=O)CC1 |
|  | 154 nM | 226 nM | > 10000 nM | 1000 nM |  |  |  |  | CC(CS(=O)(=O)N1CCN(c2ccc(F)cc2)CC1)N(O)C=O (racemic) |
| 400 nM | 2000 nM | 8000 nM | > 10000 nM |  | 5400 nM | 3800 nM | > 10000 nM | < 2 µL/min/mg | Cc1ncccc1CCC1CCN(S(=O)(=O)CC2(N(O)C=O)CCOCC2)CC1 |
| 52 nM | > 10000 nM | > 10000 nM | > 10000 nM |  | 1900 nM | > 10000 nM | > 10000 nM |  | Cc1noc(C)c1CCC1CCN(S(=O)(=O)CC2(N(O)C=O)CCCC2)CC1 |
| 5.8 nM | 1700 nM | > 10000 nM | > 10000 nM |  | 530 nM | 3300 nM | > 10000 nM | 2 µL/min/mg | Cc1cc(S(C)(=O)=O)ccc1CCC1CCN(S(=O)(=O)CC2(N(O)C=O)CCOCC2)CC1 |
| 92 nM | 1400 nM | 1400 nM | > 10000 nM | > 10000 nM |  |  |  |  | CC(C)(CS(=O)(=O)N1CCN(c2ccc(F)cc2)CC1)N(O)C=O |
| 1.4 nM | > 10000 nM | > 10000 nM | > 10000 nM |  | 950 nM | > 10000 nM | > 10000 nM | 3.7 µL/min/mg | CS(=O)(=O)c1ccc(CCC2CCN(S(=O)(=O)CC3(N(O)C=O)CCOCC3)CC2)c(C2CC2)c1 |
| 100 nM | 1100 nM | 2900 nM | > 10000 nM |  | 580 nM | 1100 nM | 8500 nM | 3.8 µL/min/mg | Cc1cccnc1CCC1CCN(S(=O)(=O)CC2(N(O)C=O)CCOCC2)CC1 |
| 380 nM | 8400 nM | > 10000 nM | > 10000 nM |  | 5200 nM | > 10000 nM | > 10000 nM |  | Cc1cnc(C)c(CCC2CCN(S(=O)(=O)CC3(N(O)C=O)CCOCC3)CC2)c1 |
| 2.7 nM | 780 nM | > 10000 nM | > 10000 nM |  | 65 nM | 1400 nM | 1200 nM |  | Cc1cc(Cl)ccc1CCC1CCN(S(=O)(=O)CC2(N(O)C=O)CCOCC2)CC1 |
| 130 nM | > 10000 nM | > 10000 nM | > 10000 nM |  | 1400 nM | 7600 nM | 8900 nM |  | Cc1cc(C)c(CCC2CCN(S(=O)(=O)CC3(N(O)C=O)CCOCC3)CC2)cn1 |
| 51 nM | > 10000 nM | > 10000 nM | > 10000 nM |  | 1500 nM | > 10000 nM | > 10000 nM | 3.3 µL/min/mg | Cc1noc(C)c1CCC1CCN(S(=O)(=O)CC2(N(O)C=O)CCC2)CC1 |
| 8.7 nM |  |  |  |  | 61 nM |  |  |  | O=CN(O)C1(CS(=O)(=O)N2CCC(CCc3ccc(F)cc3C(F)(F)F)CC2)CCN(C(=O)C2CCC2)CC1 |
| 1.2 nM |  |  |  |  | 20 nM |  |  |  | Cc1cc(Cl)ccc1CCC1CCN(S(=O)(=O)CC2(N(O)C=O)CCN(C(=O)C3CCC3)CC2)CC1 |
| 48 nM | > 10000 nM | > 10000 nM | > 10000 nM |  | 1500 nM | > 10000 nM | > 10000 nM | 59 µL/min/mg | Cc1noc(C)c1CCC1CCN(S(=O)(=O)CC2(N(O)C=O)CCCCCC2)CC1 |
| 470 nM | 260 nM | 1200 nM | > 10000 nM |  | 1700 nM | 150 nM | 670 nM | 8.8 µL/min/mg | O=CN(O)C1(CS(=O)(=O)N2CCC(CCc3ccccc3)CC2)CCOCC1 |
| 20 nM | > 4100 nM | > 7500 nM | > 10000 nM |  | 850 nM | > 10000 nM | > 10000 nM |  | Cc1noc(C)c1CCC1CCN(S(=O)(=O)CC2(N(O)C=O)CCCCC2)CC1 |
| 29 nM | 4600 nM | > 10000 nM | > 10000 nM |  | 310 nM | > 10000 nM | > 10000 nM | 6.5 µL/min/mg | Cc1noc(C)c1CCC1CCN(S(=O)(=O)CC2(N(O)C=O)CCN(S(C)(=O)=O)CC2)CC1 |
| 5.6 nM | > 600 nM | > 770 nM | > 10000 nM |  | 31 nM | 620 nM | > 1800 nM | < 2 µL/min/mg | Cc1ccccc1CCC1CCN(S(=O)(=O)CC2(N(O)C=O)CCOCC2)CC1 |
| 110 nM | 5900 nM | > 7200 nM | > 10000 nM |  | 630 nM | 3500 nM | > 10000 nM | 3.4 µL/min/mg | Cc1ccncc1CCC1CCN(S(=O)(=O)CC2(N(O)C=O)CCOCC2)CC1 |
| 11 nM | > 10000 nM | > 10000 nM | > 10000 nM |  | 480 nM | > 10000 nM | > 10000 nM | 31 µL/min/mg | Cc1noc(C)c1CCC1CCN(S(=O)(=O)CC2(N(O)C=O)CCN(C(=O)N3CCC3)CC2)CC1 |

| Compound | IC50 [1] | IC50 (Collagenase 3) | IC50 [2] | IC50 (Interstitial collagenase) | IC50 (Cytochrome P450 3A4) | IC50 [3] | IC50 [4] | IC50 [5] | microsomal CLint [6] |
| --- | --- | --- | --- | --- | --- | --- | --- | --- | --- |
| Cc1cc(C(F)(F)F)ccc1CCC1CCN(S(=O)(=O)CC2(N(O)C=O)CCN(C(=O)C3CCC3)CC2)CC1 | 1.2 nM |  |  |  |  | 79 nM |  |  |  |

Reference: ChEMBL document CHEMBL1781898, “Orally active achiral N-hydroxyformamide inhibitors of ADAM-TS4 (aggrecanase-1) and ADAM-TS5 (aggrecanase-2) for the treatment of osteoarthritis” (Bioorg Med Chem Lett, 2011)
